Data as given in ChEMBL document CHEMBL1147268, “New triterpene glycosides from the stems of Anomospermum grandifolium” (2003).
Values after ≈ are worked out from the molar mass of the structure shown. One block for each compound: values may come before it. Active and inactive are the calls of the source. The rule behind the calls is not given here.

Key:
Pseudomonas aeruginosa [1] = test: Antibacterial activity against Pseudomonas aeruginosa ATCC 27853 at 250 ug/mL after 18 hrs by broth microdilution method; format: functional, organism-based
In short: (§1)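 Broth microdilution in Mueller Hinton broth in 96-well plates, run in duplicate following NCCLS guidance. Pure compounds were tested at dilution intervals up to a top concentration of 120 or 250 µg/mL. Plates were incubated 18 h at 37 °C and read from below with a reflective viewer. DMSO served as blank control and ampicillin as positive control.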

Staphylococcus aureus [2] = test: Antibacterial activity against Staphylococcus aureus ATCC 25923 at 250 ug/mL after 18 hrs by broth microdilution method; format: functional, organism-based; in short: as §1
Candida albicans = test: Antifungal activity against Candida albicans ATCC 3153 after 18 hrs by broth microdilution method; format: functional; settings: ATCC 3153, 18 h
In short: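 Candida albicans ATCC 3153 was tested by broth microdilution in Sabouraud broth in 96-well plates, in duplicate, per NCCLS. Pure compounds were tested at varied dilution intervals. Plates were incubated 18 h at 37 °C and read from below with a reflective viewer. MIC was taken from the growth end point. DMSO served as blank control and ketoconazole as positive control.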

Enterococcus faecalis [3] = test: Antibacterial activity against Enterococcus faecalis ATCC 29212 at 250 ug/mL after 18 hrs by broth microdilution method; format: functional, organism-based; in short: as §1
Escherichia coli [4] = test: Antibacterial activity against Escherichia coli ATCC 25922 at 250 ug/mL after 18 hrs by broth microdilution method; format: functional, organism-based; in short: as §1
Enterococcus faecalis [5] = test: Antibacterial activity against Enterococcus faecalis ATCC 29212 at 120 ug/mL after 18 hrs by broth microdilution method; format: functional, organism-based; in short: as §1
Escherichia coli [6] = test: Antibacterial activity against Escherichia coli ATCC 25922 at 120 ug/mL after 18 hrs by broth microdilution method; format: functional, organism-based; in short: as §1
Staphylococcus aureus [7] = test: Antibacterial activity against Staphylococcus aureus ATCC 25923 at 120 ug/mL after 18 hrs by broth microdilution method; format: functional, organism-based; in short: as §1
Pseudomonas aeruginosa [8] = test: Antibacterial activity against Pseudomonas aeruginosa ATCC 27853 at 120 ug/mL after 18 hrs by broth microdilution method; format: functional, organism-based; in short: as §1

MIC (Candida albicans): 250 mg/L (≈ 236 µM)
SMILES: CC(C)=C[C@H]1C[C@](C)(O)[C@@H]2[C@H]3CC[C@@H]4[C@@]5(C)CC[C@H](O[C@@H]6OC[C@H](O)[C@H](O[C@@H]7O[C@H](CO[C@@H]8O[C@H](CO)[C@@H](O)[C@H](O)[C@H]8O)[C@@H](O)[C@H](O)[C@H]7O)[C@H]6O[C@@H]6O[C@@H](CO)[C@H](O)[C@H]6O)C(C)(C)[C@@H]5CC[C@@]4(C)[C@@]34CO[C@@]2(C4)O1
Activity (Pseudomonas aeruginosa [1]): inactive
Activity (Staphylococcus aureus [2]): inactive
Activity (Enterococcus faecalis [3]): inactive
Activity (Escherichia coli [4]): inactive

SMILES: CC(C)=C[C@H]1C[C@](C)(O)[C@@H]2[C@H]3CC[C@@H]4[C@@]5(C)CC[C@H](O[C@@H]6OC[C@H](O)[C@H](O[C@@H]7O[C@H](CO)[C@@H](O)[C@H](O)[C@H]7O)[C@H]6O[C@@H]6O[C@@H](CO)[C@H](O)[C@H]6O)C(C)(C)[C@@H]5CC[C@@]4(C)[C@@]34CO[C@@]2(C4)O1
Activity (Enterococcus faecalis [5]): inactive
Activity (Escherichia coli [6]): inactive
Activity (Staphylococcus aureus [7]): inactive
Activity (Pseudomonas aeruginosa [8]): inactive

SMILES: CC(=O)N1CCN(c2ccc(OCC3COC(Cn4ccnc4)(c4ccc(Cl)cc4Cl)O3)cc2)CC1 (stereo not given) [KETOCONAZOLE]
MIC (Candida albicans): 0.1 mg/L (≈ 0.188 µM)
